Experimental data as given in publication PMC9624299 (ACS chemical biology, 2022).
pIC50: −log10 of the molar value.

Key:
T98G cells = experiment: Cell viability assay; type: cell-based, human; conditions: for cytotoxicity (in words) / pIC50: T98G
How it was run: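 T98G cells were cultured in EMEM/10% FBS/1% pen-strep at 37 °C, 5% CO2, seeded and allowed to adhere. Where indicated, cells were pretreated 3 h with the MGMT inhibitor O6BG. Test compound was then added in DMSO (1% final). After 7 days, viability was read by Alamar Blue, with raptinal 20 μM as dead control; n ≥ 3, SEM.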

U87 cells = experiment: Cell viability assay; type: cell-based, human; conditions: 7 days; for cytotoxicity (in words): U87; for pIC50: U87, no MGMT expression, MGMT(−)/MMR(+), Alamar Blue
How it was run: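 Cells were cultured in EMEM with 10% FBS and 1% pen-strep (37 °C, 5% CO2), seeded and allowed to adhere 3 h. Test compound was added in DMSO (1% final). After 7 days of incubation, viability was read by Alamar Blue, with raptinal 20 μM as dead control. IC50 taken from dose–response curves; n ≥ 3, SEM.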

[1] = Hydrolytic stability studies; type: physicochemical; conditions: for hydrolytic stability, percentage of prodrug remaining after 2 h: HPLC
How it was run: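 Compound (100 μM) was incubated in PBS at 37 °C, pH 7.4 (also pH 7 and 8). Aliquots taken at set time points were analysed by HPLC. Peak areas were compared with t0 to give percent prodrug remaining, including at 2 h.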

GBM = conditions: intracranial murine model of GBM; cited from earlier work
BBB permeability = type: in vivo, CD-1 IGS mice; conditions: mice, 25 mg/kg IV, 15 min
How it was run: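 CD-1 IGS mice received 25 mg/kg by lateral tail vein in 5% DMSO, 10% Tween-20 and 85% SBE-βCD (30% w/v in water), and were killed at 15 min. Blood was taken, then mice were saline-perfused. Serum was acidified with 8.5% H3PO4. Brains were acidified (0.3% H3PO4), frozen, homogenised and centrifuged. Levels were measured by LC–MS/MS and used for brain:serum ratio; ≥3 mice/cohort.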

GBM cell lines = experiment: Cell viability assay; type: cell-based; conditions: 7 days
How it was run: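 Panel lines were seeded and allowed to adhere 3 h, then dosed with test compound in DMSO (1% final) and incubated at 37 °C, 5% CO2 for 7 days. Viability was read by Alamar Blue, with raptinal 20 μM as dead control. IC50 values are from n ≥ 3, SEM.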

linearized pBR322 DNA = experiment: DNA cross-linking/alkylation assay; type: biochemical; conditions: linearized pBR322 DNA 150 ng, 37 °C, Tris pH 8.5, 15 h, agarose gel
How it was run: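 pBR322 was linearised with EcoRI, purified and taken up in 10 mM Tris-Cl pH 8.5. DNA (150 ng) was incubated with test compound (DMSO, 5% v/v) at 37 °C for 15 h. Cisplatin and MMS served as positive controls. Samples were denatured 15 min at 4 °C in NaOH-containing sucrose/bromophenol blue buffer (no NaOH for non-denatured controls). Gels were run on 1% neutral agarose with ethidium bromide in TBE, 124 V, 1 h.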

[2] = system: Salmonella typhimurium TA100 strain; experiment: Ames test, TA100; type: cell-based; conditions: 30 μM, 5 days, no S9 activation, wells per 96
How it was run: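 TA100 S. typhimurium was grown overnight, then dispensed into 96-well plates (microplate Ames format) with test compound, growth medium and colorimetric indicator, without S9 activation. Plates were incubated 5 days, and the number of wells per plate showing revertant growth was scored by colour change.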

glioblastoma = conditions: GBM patients, TMZ added to RT; cited from earlier work
HCT116 cells = experiment: Cell viability assay, HCT116; type: cell-based
How it was run: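 HCT116 cells were grown in RPMI with 10% FBS and 1% pen-strep (37 °C, 5% CO2), seeded and allowed to adhere. Cells were tested with or without O6BG pretreatment. Test compound was added in DMSO (1% final) after 3 h. After 7 days, viability was read by Alamar Blue, with raptinal 20 μM as dead control.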

GL261 cells [3] = experiment: Quantitation of O6-guanine DNA adducts in cells; type: cell-based, mouse; conditions: 100, 300 or 500 μM, 8 h, LC–MS/MS
How it was run: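 GL261 cells were plated at 1 × 10^6 per well and exposed to test compound at 100, 300 or 500 μM (1% DMSO) for 8 h. Genomic DNA was extracted, then precipitated with sodium acetate and ethanol. DNA (10 μg) was hydrolysed to deoxynucleosides (37 °C, 6 h). O6-alkyl-dG was quantified by LC–MS/MS against a synthetic standard; n ≥ 3.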

D54 cells = experiment: Quantitation of O6-guanine DNA adducts in cells; type: cell-based; conditions: D54, MGMT-negative; LC–MS/MS
[4] = Assessment of hematological toxicity; type: in vivo, CD-1 IGS mice; conditions: mice, single 125 mg/kg IV dose, 7 days
U118MG cells = experiment: Cell viability assay, U118MG; type: cell-based; conditions: MGMT-expressing
GL261 cells [5] = experiment: Cell viability assay, GL261; type: cell-based; conditions: Mus musculus, GL261, 168 h
How it was run: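 Cells were grown in DMEM with 10% FBS and 1% pen-strep at 37 °C, 5% CO2, seeded and allowed to adhere. After 3 h, test compound was added in DMSO (1% final). Cells were incubated 7 days, and viability was assessed by Alamar Blue, with raptinal 20 μM as dead control.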

[6] = aqueous solution, PBS, pH 7.4, 37 °C; cited from earlier work
[7] = system: Escherichia coli WP2 uvrA pKM101 strain; experiment: Ames test, WP2 uvrA pKM101; type: cell-based; conditions: 30 μM
How it was run: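 E. coli WP2 uvrA pKM101 tester strain was run in the 96-well microplate version of the Ames test following the kit maker's instructions. Test compound was added at the indicated concentrations.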

D341 Med cells = experiment: Cell viability assay, D341 Med medulloblastoma; type: cell-based; conditions: Homo sapiens, 168 h
How it was run: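 D341 Med medulloblastoma cells were grown in EMEM with 20% FBS and 1% pen-strep (37 °C, 5% CO2). Cells were seeded and compound was added in DMSO (1% final) after 3 h. Incubation lasted 7 days, and viability was read by Alamar Blue, with raptinal 20 μM as dead control.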

[8] = same schedule (once-per-day over five days); cited from earlier work
GL261 MGMT+ cells = experiment: Cell viability assay, GL261 MGMT+; type: cell-based, mouse
A172 cells = experiment: Quantitation of O6-guanine DNA adducts in cells; type: cell-based; conditions: A172, MGMT-negative; LC–MS/MS
[9] = cited from earlier work
RKO cells = experiment: Cell viability assay, RKO colon cancer; type: cell-based
[10] = high MGMT expression, MGMT(+)/MMR(+), 7 days, Alamar Blue

NC(=O)c1ncn2c(=O)[nH]nnc12 [Compound 1]
cytotoxicity (in words) (T98G cells; 7 days): unable to induce cell death | cytotoxicity (in words) (U87 cells): unable to induce cell death

CCn1nnc2c(C(N)=O)ncn2c1=O [Compound 2]
cytotoxicity (in words) (T98G cells; 7 days): much less active than TMZ | pIC50 (U87 cells): 3.33 | cytotoxicity (in words) (U87 cells): much less active than TMZ

CC(C)n1nnc2c(C(N)=O)ncn2c1=O [Compound 4]
cytotoxicity (in words) (T98G cells; 7 days): inactive | cytotoxicity (in words) (U87 cells): inactive

CC(C)(C)n1nnc2c(C(N)=O)ncn2c1=O [Compound 5]
cytotoxicity (in words) (T98G cells; 7 days): inactive | cytotoxicity (in words) (U87 cells): inactive

CC(C)(C)Cn1nnc2c(C(N)=O)ncn2c1=O [Compound 6]
cytotoxicity (in words) (T98G cells; 7 days): inactive | cytotoxicity (in words) (U87 cells): inactive

C#CCn1nnc2c(C(N)=O)ncn2c1=O [Compound 10]
half-life ([1]; PBS pH 7.4, 37 °C): ~ 30 min | hydrolytic stability, percentage of prodrug remaining after 2 h ([1]; PBS pH 7.4, 37 °C): 8% | pIC50 (T98G cells; [10]): 4.11 | efficacy in an intracranial efficacy model (in words) (GBM): limited efficacy | brain:serum ratio (BBB permeability): 0.06 ± 0.01 ng/g:ng/mL | pIC50 (U87 cells): 4.54 | pIC50 (GBM cell lines; all cell lines of the expanded GBM panel): > 4.00

CC#CCn1nnc2c(C(N)=O)ncn2c1=O [Compound 19]
pIC50 (T98G cells; [10]): 3.96 | DNA alkylation (in words) (linearized pBR322 DNA): Trace DNA alkylation | DNA interstrand cross-linking (in words) (linearized pBR322 DNA): definitively absent | pIC50 (U87 cells): 4.43

COS(C)(=O)=O [MMS, methylmethanesulfonate]
DNA alkylation (in words) (linearized pBR322 DNA): cause DNA streaking

NC(=O)c1ncn2c(=O)n(CCCl)nnc12 [MTZ, mitozolomide]
cytotoxicity (in words) (T98G cells; 7 days): robust cytotoxicity | cytotoxicity (in words) (U87 cells): robust cytotoxicity

Cn1nnc2c(C(N)=O)ncn2c1=O [TMZ, temozolomide]
revertant (mutated) colonies [2]: 35/96 | hydrolytic stability, percentage of prodrug remaining after 2 h ([1]; PBS pH 7.4, 37 °C): 40% | half-life at 100 μM ([1]; PBS, pH 7.4): ~1.5 h | pIC50 (T98G cells; Homo sapiens, 168 h): < 3.26 | loss of activity in T98G relative to U87 (T98G cells; IC50 T98G vs U87): > 10 fold | effect of MGMT inhibitor pretreatment on cell death (T98G cells; T98G pretreated (3 h) with O6BG vs non-pretreated): dramatic potentiation of cell death | overall patient survival (glioblastoma): 15 months | survival benefit vs RT alone (glioblastoma): ≤ 8 month | effect of MGMT inhibitor pretreatment on cytotoxicity (HCT116 cells; HCT116 pretreated with O6BG): negligible potentiation | pIC50 (HCT116 cells; Homo sapiens, HCT-116, 168 h): < 3.10 | O6-alkyl-2′-deoxyguanosine adducts (O6-Me-dG for TMZ, O6-Prop-dG for CPZ) (GL261 cells [3]): dose-dependent increase | O6-dG alkylation adducts (D54 cells): dose-dependent increase in methyl adducts | white blood cell, lymphocyte and neutrophil counts (in words) [4]: depletions in white blood cells, lymphocytes, and neutrophils | effect of MGMT inhibitor pretreatment on cell death (U118MG cells): cell death potentiation | pIC50 (GL261 cells [5]): 3.92 | half-life in vitro [6]: 1.5 to 2 h | mutagenicity (in words) [7]: highly mutagenic | revertant colonies ([7]; wells per 96): 95/96 | pIC50 (D341 Med cells): 3.34 | DNA alkylation (in words) (linearized pBR322 DNA): cause DNA streaking | reported MTD [8]: ~ 66 mg/kg | effect of MGMT inhibitor pretreatment on cell death (GL261 MGMT+ cells; GL261 MGMT+ pre-treated with lomeguatrib): potentiation of cell death | pIC50 (GL261 MGMT+ cells; Mus musculus, GL261, 168 h): < 3.00 | O6-dG alkylation adducts (A172 cells): dose-dependent increase in methyl adducts | difference in IC50 values between MGMT-negative and positive cell lines (GBM cell lines; expanded GBM panel): > 6 fold | half-life in vivo (t1/2) ([9]; human patients, human pharmacokinetics): 1.5 to 2 h | cerebral spinal fluid concentration as percentage of plasma concentration ([9]; humans, average): about 20% | pIC50 (RKO cells; Homo sapiens): < 3.00 | effect of MGMT inhibitor pretreatment on cell death (RKO cells; MGMT-expressing, MGMT inhibitor): cell death potentiation

C=CC=O [acrolein]
DNA alkylation (in words) (linearized pBR322 DNA): no evidence of alkylation | DNA interstrand cross-linking (in words) (linearized pBR322 DNA): interstrand cross-linking

N.N.[Cl][Pt][Cl] [cisplatin]
DNA interstrand cross-linking (in words) (linearized pBR322 DNA): prevent the full denaturation of double-stranded DNA
